Experimental data from ChEMBL document CHEMBL2311268, “Targeting the binding function 3 (BF3) site of the androgen receptor through virtual screening. 2. development of 2-((2-phenoxyethyl) thio)-1H-benzimidazole derivatives” (J Med Chem, 2013).
Activity calls are given as the source filed them. No cut-off for these calls is given here.

Experiments:
Androgen receptor [1] = molecular target: T1, Androgen receptor (Homo sapiens, UniProt P10275); test: Inhibition of BF3 site of androgen receptor in human LNCAP cells expressing ARR2PB after 3 days by eGFP transcriptional assay; format: cell-based
T1 sequence (P10275 whole entry): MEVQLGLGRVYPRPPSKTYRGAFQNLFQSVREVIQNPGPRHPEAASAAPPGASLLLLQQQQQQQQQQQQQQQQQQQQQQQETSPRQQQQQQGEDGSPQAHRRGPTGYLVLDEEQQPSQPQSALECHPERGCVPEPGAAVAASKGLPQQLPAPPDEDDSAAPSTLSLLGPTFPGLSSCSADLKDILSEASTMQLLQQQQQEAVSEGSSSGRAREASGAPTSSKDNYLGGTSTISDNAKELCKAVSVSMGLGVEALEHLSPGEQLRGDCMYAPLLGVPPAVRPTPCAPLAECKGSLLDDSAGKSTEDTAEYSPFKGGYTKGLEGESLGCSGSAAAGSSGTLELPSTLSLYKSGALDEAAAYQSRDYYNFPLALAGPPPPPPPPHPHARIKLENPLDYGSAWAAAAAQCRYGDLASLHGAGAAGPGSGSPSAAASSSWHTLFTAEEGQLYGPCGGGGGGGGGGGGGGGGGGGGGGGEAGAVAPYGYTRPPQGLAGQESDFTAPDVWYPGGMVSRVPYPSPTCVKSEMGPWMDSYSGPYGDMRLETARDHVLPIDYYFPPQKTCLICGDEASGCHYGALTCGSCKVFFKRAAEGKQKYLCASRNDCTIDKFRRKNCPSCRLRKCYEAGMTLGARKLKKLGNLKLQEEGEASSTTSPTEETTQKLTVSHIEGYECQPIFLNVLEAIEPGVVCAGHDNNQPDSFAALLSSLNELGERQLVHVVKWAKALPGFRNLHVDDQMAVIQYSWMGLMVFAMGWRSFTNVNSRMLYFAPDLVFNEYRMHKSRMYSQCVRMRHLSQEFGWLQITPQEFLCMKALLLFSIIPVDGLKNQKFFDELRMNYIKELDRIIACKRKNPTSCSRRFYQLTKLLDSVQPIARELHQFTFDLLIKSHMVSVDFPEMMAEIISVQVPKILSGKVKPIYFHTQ

[2] = molecular target: T2, Estrogen receptor (Homo sapiens) (UniProt P03372); test: Inhibition of estrogen receptor alpha in human MCF7 cells at 1 to 10 uM after 3 days by luciferase reporter gene assay; format: cell-based
T2 sequence (whole entry): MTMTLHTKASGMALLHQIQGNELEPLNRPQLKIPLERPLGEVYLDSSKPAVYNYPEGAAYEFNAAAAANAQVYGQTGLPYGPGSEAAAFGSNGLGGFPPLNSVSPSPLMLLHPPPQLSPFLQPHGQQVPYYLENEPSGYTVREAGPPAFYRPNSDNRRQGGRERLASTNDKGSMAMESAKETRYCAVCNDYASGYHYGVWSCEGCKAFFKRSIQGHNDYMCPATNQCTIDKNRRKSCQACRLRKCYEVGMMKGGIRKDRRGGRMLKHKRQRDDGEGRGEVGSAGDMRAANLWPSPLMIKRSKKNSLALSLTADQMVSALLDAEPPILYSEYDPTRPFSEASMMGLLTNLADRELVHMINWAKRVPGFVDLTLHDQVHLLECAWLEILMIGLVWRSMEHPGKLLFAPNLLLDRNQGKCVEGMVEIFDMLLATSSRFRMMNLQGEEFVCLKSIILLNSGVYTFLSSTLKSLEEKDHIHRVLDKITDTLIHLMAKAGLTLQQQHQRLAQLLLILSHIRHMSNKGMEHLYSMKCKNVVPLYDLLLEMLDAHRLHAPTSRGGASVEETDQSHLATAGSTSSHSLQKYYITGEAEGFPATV
How it was run: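 MCF-7 cells were kept 5 days in phenol-red-free RPMI 1640 with 10% CSS, then seeded. After 24 h they were transfected with a luciferase plasmid driven by a consensus estrogen response element. Next day they were treated with 1 nM E2 plus test compound (10 µM final) in 0.1% EtOH/0.1% DMSO. Cells were lysed 24 h later and luminescence read.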

PC-3 = test: Cytotoxicity against AR independent human PC3 cells assessed as growth inhibition at 6 uM after 4 days; format: functional, cell-based
How it was run: (§1)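 Viability read after a 4-day incubation with compound at 6 µM in LNCaP, enzalutamide-resistant LNCaP-derived and AR-independent PC3 prostate cancer cells; data given as mean ± SEM.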

LNCaP [3] = test: Cytotoxicity against enzalutamide-resistant human LNCAP cells assessed as growth inhibition at 6 uM after 4 days; format: functional, cell-based; how it was run: as §1
LNCaP [4] = test: Cytotoxicity against human LNCAP cells assessed as growth inhibition at 6 uM after 4 days; format: functional, cell-based; how it was run: as §1
Androgen receptor [5] = molecular target: T1, Androgen receptor; format: cell-based, LNCaP
Androgen receptor [6] = molecular target: T1, Androgen receptor; test: Inhibition of BF3 site of androgen receptor in human LNCAP cells expressing ARR2PB assessed as reduction in PSA level after 3 days; format: cell-based

Work on `COC(=O)Cn1c(SCCOc2ccc(C)cc2)nc2ccccc21` yielded an IC50 (Androgen receptor [1]) of 32.9 µM.

Compound `Cc1cccc(OCCSc2nc3ccccc3n2CCC(=O)O)c1` has an IC50 (Androgen receptor [1]) of over 200 µM.

`Cc1ccc(OCCSc2nc3ccccc3n2CC(=O)O)cc1C` gave an IC50 (Androgen receptor [1]) of over 200 µM.

For `Cc1ccc(C)c(OCCSc2nc3ccccc3n2CC(=O)O)c1`, the IC50 (Androgen receptor [1]) was over 200 µM.

`c1ccc(CCCSc2nc3ccccc3[nH]2)cc1` gave an IC50 (Androgen receptor [1]) of 12 µM.

In the case of `NS(=O)(=O)c1cccc2cc(SCCOc3ccccc3)[nH]c12`, the inhibition [2] is reported as “inactive”, the “growth inhibition (GI)” value (PC-3) is reported as “inactive” and the “growth inhibition (GI)” value (LNCaP [3]) is reported as “Active”. For the same compound, the “growth inhibition (GI)” value (LNCaP [4]) was “Active”, the IC50 (Androgen receptor [5]) was 6.4 µM and the IC50 (Androgen receptor [6]) was 1600 nM. The IC50 (Androgen receptor [1]) was 1.5 µM.

In the case of `Cc1ccc(OCCSc2nc3ccccc3n2CC(=O)OC(C)C)cc1C`, the IC50 (Androgen receptor [1]) is reported as 30.6 µM.

With `Cc1ccc(OCCSc2nc3ccccc3[nH]2)cc1` the IC50 (Androgen receptor [1]) was 7 µM.

`Cc1cccc(OCCSc2nc3ccccc3n2CC(=O)N2CCOCC2)c1` gave an IC50 (Androgen receptor [1]) of over 200 µM.

Work on `COCCn1c(SCCOc2cccc(C)c2)nc2ccccc21` yielded an IC50 (Androgen receptor [1]) of 24.1 µM.

Work on `CCOc1cccc(OCCSc2nc3ccccc3n2CCOc2ccc(C)cc2)c1` yielded an IC50 (Androgen receptor [1]) of 22.8 µM.

`COCCn1c(SCCOc2ccc(C)cc2)nc2ccccc21` was tested, and the IC50 (Androgen receptor [1]) was 12.7 µM.

`c1ccc(OCCSc2cc3ccccc3[nH]2)cc1` gave an IC50 (Androgen receptor [1]) of 5.4 µM.

With `CCc1cccc(OCCSc2nc3ccccc3n2CC(=O)O)c1` the IC50 (Androgen receptor [1]) was over 200 µM.

`CCc1cccc(OCCSc2nc3ccccc3n2CCC(=O)O)c1` was tested, and the IC50 (Androgen receptor [1]) was over 200 µM.

`Clc1ccc(OCCSc2nc3ccccc3[nH]2)cc1` was tested, and the IC50 (Androgen receptor [1]) was 4 µM.

Work on `CCOC(=O)Cn1c(SCCOc2cc(C)cc(C)c2)nc2ccccc21` yielded an IC50 (Androgen receptor [1]) of over 200 µM.

`COC(=O)Cn1c(SCCOc2ccc(C)c(C)c2)nc2ccccc21` was tested, and the IC50 (Androgen receptor [1]) was over 200 µM.

`CCn1c(SCCOc2cccc(C)c2)nc2ccccc21` gave an IC50 (Androgen receptor [1]) of 35 µM.

For `C=CCc1cccc(OCCSc2nc3ccccc3n2CC(=O)OC)c1`, the IC50 (Androgen receptor [1]) was over 200 µM.

`CCN(CC)C(=O)Cn1c(SCCOc2cccc(C)c2)nc2ccccc21` gave an IC50 (Androgen receptor [1]) of over 200 µM.

`Cc1cccc(OCCSc2nc3ccccc3[nH]2)c1` was tested, and the inhibition [2] was “inactive”, the “growth inhibition (GI)” value (PC-3) was “inactive” and the “growth inhibition (GI)” value (LNCaP [3]) was “Active”. For the same compound, the “growth inhibition (GI)” value (LNCaP [4]) was “Active”, the IC50 (Androgen receptor [5]) was 13 µM and the IC50 (Androgen receptor [6]) was 3300 nM. The IC50 (Androgen receptor [1]) was 1.8 µM.

In the case of `Cc1cccc(OCCSc2nc3ccccc3n2CC(=O)O)c1`, the IC50 (Androgen receptor [1]) is reported as over 200 µM.

In the case of `Cc1ccc(OCCSc2nc3ccccc3n2CCC(=O)O)cc1`, the IC50 (Androgen receptor [1]) is reported as over 200 µM.

With `CCc1cccc(OCCSc2nc3ccccc3n2CC(=O)OC)c1` the IC50 (Androgen receptor [1]) was over 200 µM.

`CCn1c(SCCOc2ccccc2)nc2ccccc21` was tested, and the IC50 (Androgen receptor [1]) was 12 µM.

In the case of `Cc1ccccc1OCCSc1nc2ccccc2[nH]1`, the IC50 (Androgen receptor [1]) is reported as 19 µM.

In the case of `O=S(=O)(CCOc1ccccc1)c1nc2ccccc2[nH]1`, the IC50 (Androgen receptor [1]) is reported as over 200 µM.

In the case of `c1ccc(OCCSc2nc3ccccc3[nH]2)cc1`, the inhibition [2] is reported as “inactive”, the “growth inhibition (GI)” value (PC-3) is reported as “inactive” and the “growth inhibition (GI)” value (LNCaP [3]) is reported as “inactive”. The “growth inhibition (GI)” value (LNCaP [4]) was “inactive”.

In the case of `c1ccc(OCCNc2nc3ccccc3[nH]2)cc1`, the IC50 (Androgen receptor [1]) is reported as over 200 µM.

With `Cc1cccc(OCCSc2nc3ccccc3n2CCOc2ccccc2)c1` the IC50 (Androgen receptor [1]) was over 200 µM.

`Cc1cccc(C)c1OCCSc1nc2ccccc2[nH]1` was tested, and the inhibition [2] was “inactive”, the “growth inhibition (GI)” value (PC-3) was “inactive” and the “growth inhibition (GI)” value (LNCaP [3]) was “Active”. The “growth inhibition (GI)” value (LNCaP [4]) was “Active”, the IC50 (Androgen receptor [5]) was 6.8 µM and the IC50 (Androgen receptor [6]) was 1900 nM. For the same compound, the IC50 (Androgen receptor [1]) was 2.7 µM.

For `Cc1ccc(OCCSc2nc3ccccc3n2CC(=O)O)cc1`, the IC50 (Androgen receptor [1]) was 164 µM.

`c1ccc(CCSc2nc3ccccc3[nH]2)cc1` was tested, and the IC50 (Androgen receptor [1]) was 7.4 µM.

With `Clc1cccc(OCCSc2nc3ccccc3[nH]2)c1` the IC50 (Androgen receptor [1]) was 5 µM.

`OCCn1c(SCCOc2ccccc2)nc2ccccc21` gave an IC50 (Androgen receptor [1]) of over 200 µM.

For `CC(C)(C)c1cccc(OCCSc2nc3ccccc3n2CC(=O)O)c1`, the IC50 (Androgen receptor [1]) was over 200 µM.

In the case of `Cc1ccc(OCCSc2nc3ccccc3n2CC(=O)OC(C)C)cc1`, the IC50 (Androgen receptor [1]) is reported as 11.1 µM.

`c1ccc(OCCSc2nc3ccccc3o2)cc1` was tested, and the IC50 (Androgen receptor [1]) was over 200 µM.

`NS(=O)(=O)c1ccc(OCCSc2nc3ccccc3[nH]2)cc1` was tested, and the IC50 (Androgen receptor [1]) was 62 µM.

`Cc1cccc(OCCSc2nc3ccccc3n2C)c1` gave an IC50 (Androgen receptor [1]) of 45 µM.

Work on `C=CCn1c(SCCOc2ccccc2)nc2ccccc21` yielded an IC50 (Androgen receptor [1]) of over 200 µM.

Work on `O=C(O)CCn1c(SCCOc2ccccc2)nc2ccccc21` yielded an IC50 (Androgen receptor [1]) of over 200 µM.

`CCOC(=O)Cn1c(SCCOc2cccc(C)c2)nc2ccccc21` was tested, and the IC50 (Androgen receptor [1]) was 14.1 µM.

In the case of `Cc1cccc(OCCSc2nc3ccccc3n2CC(=O)OC(C)C)c1`, the IC50 (Androgen receptor [1]) is reported as 13.7 µM.

Work on `[O-][S+](CCOc1ccccc1)c1nc2ccccc2[nH]1` (stereo not drawn) yielded an IC50 (Androgen receptor [1]) of over 200 µM.

With `c1ccc(OCCCSc2nc3ccccc3[nH]2)cc1` the IC50 (Androgen receptor [1]) was over 200 µM.

`CCOC(=O)Cn1c(SCCOc2ccc(C)c(C)c2)nc2ccccc21` showed an IC50 (Androgen receptor [1]) of 40.3 µM.

Work on `Cc1cc(C)cc(OCCSc2nc3ccccc3n2CC(=O)O)c1` yielded an IC50 (Androgen receptor [1]) of over 200 µM.

For `CCOC(=O)Cn1c(SCCOc2cccc(CC)c2)nc2ccccc21`, the IC50 (Androgen receptor [1]) was 55 µM.

Compound `c1ccc(OCCCc2nc3ccccc3[nH]2)cc1` has an IC50 (Androgen receptor [1]) of over 200 µM.

For `c1ccc(NCCSc2nc3ccccc3[nH]2)cc1`, the IC50 (Androgen receptor [1]) was over 200 µM.
